A selection: hits, their analogues and other compounds. The true share with any hit is near 1.1%.
CAL PDZ FP-1: blocks peptide binding to the human CAL PDZ domain. actives 0.92% (n = 300,000). inhibition, % at 24.9 µM. Q9HD26. purified CAL PDZ, TMR-peptide fluorescence polarization, 1 h;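 active = mean inhibition of at least 30% with at least half of replicates also reaching 30%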;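 also: 0% = DMSO neutral control and 100% = excess unlabeled competitor peptide PRC23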
PglD inh: PglD (C. jejuni) enzyme inhibition | AID 602405 | purified PglD enzyme, DTNB colorimetric CoA detection | actives 0.098% (n = 360,000) | inhibition, % at 12.5 µM; in the data active = inhibition above about 16%, passing the limit was not always enough
miR-122 sensor: blocks miR-122 activity in Huh7 sensor cells. Huh7 miR-122 Renilla luciferase sensor, 48 h; neutral wells = 0, positive control = 100. activation (reporter increase), % at 12.5 µM. actives 0.3% (n = 340,000);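 active = mean replicate activation score at least 90 and every replicate individually at or above 90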;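 also: higher luciferase means less miR-122 activity so hits act as miR-122 inhibitors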
CAL PDZ FP-2: inhibitors of human CAL PDZ peptide binding | Q9HD26 | purified CAL PDZ, TMR-peptide fluorescence polarization, 1 h | actives 0.02% (n = 330,000) | inhibition, % at 20 µM;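 active = highest replicate inhibition of at least 40%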;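 also: plate controls were DMSO neutral control wells for no effect and unlabeled competitor peptide control wells for full effect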
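Test system: purified CerCALP PDZ construct; Compound dosing: one concentration, 20 µM compound; Also added: TMR-labelled reporter peptide T*-PRC34 bound in PDZ groove; Read-out: inhibition from polarization loss; Controls: unlabelled peptide and DMSO controls; Signal: FP readout, S and P plane fluorescence; Incubation: 1 h at RT.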
Cneo AK release: causes C. neoformans cell lysis; adenylate kinase release luminescence, 4 h; normalised: neutral wells 0, clomiphene wells 100; lysis activity, % at 15 µM; actives 0.2% (n = 360,000);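 active = mean lysis activity across replicates of at least 80%, whatever share of replicates individually reach that level; inactive = mean lysis activity below 80%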
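Material – log-phase Cryptococcus neoformans yeast cells · Input – 5 × 10^6 yeast cells/mL · Medium – fresh YPD growth medium · Doses – single compound concentration per well · Timing – static 4 h at 37 °C with compound, 1 h detection · Detection – adenylate kinase release luminescence · Read-out – signal increase indicating cell lysis · Control set – Clomiphene as positive lysis control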
* = called active by the depositor; [ ] = remark or other dose.

What do the screens show for `CCN1CCN(C(c2cccnc2)c2c(NC(=O)c3ccco3)sc(C)c2C)CC1` (stereo unspecified)?
CAL PDZ FP-1: 46*; PglD inh: 4; miR-122 sensor: -4; CAL PDZ FP-2: 0; Cneo AK release: -1

What do the screens show for `COc1ccc(CN2C(=O)c3cccnc3C2=O)cc1S(=O)(=O)N(C)c1cccc(C)c1`?
CAL PDZ FP-1: 47*; PglD inh: 3; miR-122 sensor: -4; CAL PDZ FP-2: 0; Cneo AK release: 8

How did COc1ccc2[nH]cc(CCNS(=O)(=O)c3ccc(NC(C)=O)cc3)c2c1 do in these assays?
CAL PDZ FP-1: 2; PglD inh: 1; miR-122 sensor: 4; CAL PDZ FP-2: 0; Cneo AK release: 10

What do the screens show for `C[C@@H](O)C#Cc1ccc([C@@H]2[C@@H](CO)N3CCCCN(CC4CCOCC4)C[C@@H]23)cc1`?
PglD inh: 4; miR-122 sensor: -3[16.7 µM]; Cneo AK release: -1

Results for COn1c(-n2nc(C)cc2C)nc2ccccc2c1=O ?
CAL PDZ FP-1: -8; PglD inh: -4; miR-122 sensor: 3; CAL PDZ FP-2: -1; Cneo AK release: 91*

How did CNC[C@H]1OCCCC[C@@H](C)Oc2ccc(NS(=O)(=O)c3ccc(Cl)cc3)cc2C(=O)N([C@H](C)CO)C[C@H]1C do in these assays?
PglD inh: 1; miR-122 sensor: -1[16.7 µM]; Cneo AK release: -3

What do the screens show for `C=CCOc1ccc(/C(O)=C2/C(=O)C(=O)N(CCCN3CCOCC3)C2c2ccc(OC)cc2)cc1` (stereo unspecified)?
CAL PDZ FP-1: 40*; PglD inh: -1; miR-122 sensor: 7; Cneo AK release: 1

How did COc1cccc(C#Cc2cnc3c(c2)C(=O)N([C@H](C)CO)C[C@@H](C)[C@@H](CN(C)C(=O)C2CCOCC2)O3)c1 do in these assays?
PglD inh: -2; miR-122 sensor: 4[16.7 µM]; Cneo AK release: 81*

Results for CCOCc1nnc(NC(C)=O)s1 ?
CAL PDZ FP-1: -2; PglD inh: 3; miR-122 sensor: 1; CAL PDZ FP-2: -1; Cneo AK release: 2

Results for COc1ccc(/C=C/C(=O)OCC(=O)Nc2ccc(S(N)(=O)=O)cc2)cc1OC ?
CAL PDZ FP-1: 45*; CAL PDZ FP-2: -1

How did O=C(C1=C(O)C(=O)N(CCN2CCOCC2)C1c1ccccc1)c1cccs1 (stereo unspecified) do in these assays?
CAL PDZ FP-1: 31*; PglD inh: -3; miR-122 sensor: -1; CAL PDZ FP-2: 0; Cneo AK release: 0

How did CC(=O)Nc1ccc(C(=O)NNC(=O)c2cccc(C)c2)cc1 do in these assays?
CAL PDZ FP-1: 41*; PglD inh: 4; miR-122 sensor: -1; CAL PDZ FP-2: -1; Cneo AK release: 1

What do the screens show for `O=Cc1ccc(OCc2ccc3c(c2)OCO3)cc1`?
CAL PDZ FP-1: -6; PglD inh: -1; CAL PDZ FP-2: -1; Cneo AK release: -8

How did CCCCS(=O)(=O)N1CCCC(C(=O)Oc2ccccc2)C1 (stereo unspecified) do in these assays?
CAL PDZ FP-1: 66*; PglD inh: 4; miR-122 sensor: -2; Cneo AK release: 0

Results for CN(C)/C=C/c1[nH]c(=O)[nH]c(=O)c1[N+](=O)[O-] ?
CAL PDZ FP-1: 77*; PglD inh: -2; miR-122 sensor: -9; CAL PDZ FP-2: 0; Cneo AK release: -9

How did C=CCOC(=O)C1=C(C)NC(C)=C(C(=O)OCC=C)C1c1ccc(C)o1 do in these assays?
CAL PDZ FP-1: -6; PglD inh: 0; miR-122 sensor: 2; CAL PDZ FP-2: 0; Cneo AK release: 2

Results for C[C@H](CO)N1C[C@H](C)[C@H](CN(C)C(=O)Nc2ccccc2)Oc2c(NC(=O)c3ccncc3)cccc2C1=O ?
PglD inh: 9; miR-122 sensor: -4[16.7 µM]; Cneo AK release: 1

Results for Cc1cccc(-c2ccc([C@H]3[C@H]4CN(S(=O)(=O)c5ccccc5C)CCCCN4[C@H]3CO)cc2)c1 ?
PglD inh: -1; miR-122 sensor: 6[16.7 µM]; Cneo AK release: 0

How did CC1(C(=O)Nc2ccc3c(c2)OCCO3)CCN1C(=O)c1cccc(F)c1 (stereo unspecified) do in these assays?
PglD inh: 2; miR-122 sensor: -1; Cneo AK release: -6

Results for Cc1noc(C)c1NC(=O)N(C)C[C@@H]1OCCCC[C@H](C)Oc2ccc(NC(=O)CCC(F)(F)F)cc2C(=O)N([C@H](C)CO)C[C@H]1C ?
PglD inh: -2; miR-122 sensor: 4[16.7 µM]; Cneo AK release: 0

What do the screens show for `CCS(=O)(=O)Nc1ccc2c(c1)C(=O)N(C)C[C@H](OC)[C@H](C)CN(C(=O)NC(C)C)[C@@H](C)CO2`?
PglD inh: 2; miR-122 sensor: -12[16.7 µM]; Cneo AK release: -3

What do the screens show for `CCOC(=O)CNc1cccc(C(F)(F)F)c1`?
CAL PDZ FP-2: 0

What do the screens show for `O=C(N[C@H]1CC[C@@H](CCn2cc(-c3ccccc3)nn2)O[C@H]1CO)c1cnccn1`?
PglD inh: -1; Cneo AK release: -1

What do the screens show for `CC(Oc1ccccc1)C(=O)Nc1cccc(NC(=O)c2ccco2)c1` (stereo unspecified)?
CAL PDZ FP-1: 118*; PglD inh: 1; miR-122 sensor: -12; Cneo AK release: -2

What do the screens show for `COC(=O)C[C@H]1CC[C@H]2[C@@H](COC[C@@H](O)CN2CCC(F)(F)F)O1`?
PglD inh: 0; miR-122 sensor: 6[16.7 µM]; Cneo AK release: 1

How did CCCOc1cc(N(CC)CC)ccc1/C=C(/C#N)c1nc2ccc(C)cc2[nH]1 do in these assays?
CAL PDZ FP-1: -6; PglD inh: 2; miR-122 sensor: 7; CAL PDZ FP-2: -2; Cneo AK release: -2

What do the screens show for `CC1CCN(C(=O)CN(c2ccc3c(c2)OCCO3)S(=O)(=O)c2ccccc2)CC1`?
CAL PDZ FP-1: -8; PglD inh: 1; miR-122 sensor: 104*; CAL PDZ FP-2: 0; Cneo AK release: 1

What do the screens show for `O=C(c1cccc(S(=O)(=O)NCc2ccccc2)c1)N1CCCC1`?
CAL PDZ FP-1: 85*; CAL PDZ FP-2: -1

How did Cc1cc2c3c([nH]c2cc1S(=O)(=O)NCc1ccc(CN2CCCCCC2)o1)CC(C)(C)CC3=O do in these assays?
CAL PDZ FP-1: 46*; PglD inh: 2; miR-122 sensor: 9; CAL PDZ FP-2: -2; Cneo AK release: -3

Results for C[C@@H]1CCCCO[C@@H](CN(C)C(=O)CCCN(C)C)[C@@H](C)CN([C@@H](C)CO)C(=O)c2cc(NS(=O)(=O)c3ccccc3)ccc2O1 ?
PglD inh: 0; miR-122 sensor: 5[16.7 µM]; Cneo AK release: 0

Results for Cc1ccc(-c2nc(C)sc2CC(=O)OCC(=O)Nc2ccc(F)c(Cl)c2)cc1 ?
CAL PDZ FP-1: 54*; PglD inh: 0; miR-122 sensor: -8; CAL PDZ FP-2: -2; Cneo AK release: 1

How did Cc1cc(C)c(S(=O)(=O)NCc2ccncc2)c(C)c1 do in these assays?
CAL PDZ FP-1: -4; PglD inh: 7; miR-122 sensor: 118*; CAL PDZ FP-2: 0; Cneo AK release: 3

Results for O=C(NCCc1cccc(F)c1)C1CCC(=O)N(C2CCCCCC2)C1 (stereo unspecified) ?
PglD inh: 5; miR-122 sensor: -4; CAL PDZ FP-2: -1; Cneo AK release: 6

Screening results (PubChem)
